Where two headings read alike, the source gives them in different places.
Columns and labels:
[1] = system: HT-29 (human colorectal adenocarcinoma); assay: SRB cytotoxicity assay, HT-29 cells; format: cell-based; details: read-out: IC50 HT-29
Method in brief: (§1)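 Cells plated at 3 × 10³ per well and left 24 h to attach at 37 °C, 5% CO₂. Test compound at 0–100 µM from ethanol stocks (1% final ethanol) for 72 h. Fixation in TCA (10% final), staining with 0.1% SRB, dye solubilized in 10 mM Tris, A540. Viability relative to 1% ethanol vehicle. IC50 from a four-parameter logistic fit with 95% CI; triplicate, three independent runs, mean ± SD. SI = IC50 in GES-1 divided by IC50 in the cancer line.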

[2] = system: AGS (human gastric adenocarcinoma); assay: SRB cytotoxicity assay, AGS cells; format: cell-based; details: read-out: IC50 AGS
Method in brief: as §1

[3] = system: PC-3 (human prostate cancer); assay: SRB cytotoxicity assay, PC-3 cells; format: cell-based; details: read-out: IC50 PC-3
Method in brief: as §1

[4] = DPPH radical scavenging assay; format: biochemical; details: concentration to scavenge 50% of radicals, 15 min, mean ± SD
Method in brief: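 Test compound solutions (5–400 µg/mL, concentration before mixing) were added to 50 µM ethanolic DPPH and kept 15 min at room temperature in the dark, then read at 517 nm. A blank with solvent in place of compound served as control. IC50 came from linear regression of % scavenging against concentration. Three independent experiments in triplicate, mean ± SD.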

[5] = ABTS radical scavenging assay; format: biochemical; details: concentration to scavenge 50% of radicals, mean ± SD; for IC50: read-out: ABTS IC50
Method in brief: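 ABTS radical cation generated by reacting ABTS with potassium persulfate, then diluted to an absorbance of about 0.700 at 732 nm. Test compound at several concentrations was mixed with the ABTS⁺ solution and the fall in absorbance recorded. Percent scavenging was calculated against a solvent control, with ascorbic acid as reference antioxidant. Three independent experiments in triplicate, mean ± SD.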

human erythrocytes = assay: Hemolysis assay; format: cell-based; details: for Hemolysis (%): 30 min, 37 °C
Method in brief: (§2)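 Donor blood was collected in EDTA. RBCs were pelleted at 500 × g for 10 min, washed three times in PBS and resuspended in PBS. Cells were exposed to test compound at 10–300 µg/mL for 30 min at 37 °C with gentle agitation, then spun at 1000 × g for 5 min; supernatant hemoglobin was read at 540 nm. Deionized water defined 100% and PBS 0% hemolysis. Triplicate, three independent repeats.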

Hemolysis assay = format: cell-based, human; details: human, washed human red blood cells, Hemolysis (%), 30 min, 37 °C
Method in brief: as §2

[6] = system: GES-1 (healthy gastric epithelial cells); assay: SRB cytotoxicity assay, GES-1 non-tumor cells; format: cell-based, human; details: read-out: IC50 GES-1, 72 h treatment, mean ± SD

Compound	IC50 ([1]; Homo sapiens, HT-29, 72 h)	IC50 ([2]; Homo sapiens, AGS, 72 h)	IC50 ([3]; Homo sapiens, PC-3, 72 h)	DPPH IC50 [4]	ABTS IC50 [5]	IC50 [5]	Hemolysis (%) (human erythrocytes; 10 µg/mL)	Hemolysis (%) (human erythrocytes; 25 µg/mL)	Hemolysis (%) (human erythrocytes; 50 µg/mL)	Hemolysis (%) (human erythrocytes; 100 µg/mL)	hemolysis at 30 min, 200 µg/mL (Hemolysis assay; 200 µg/mL)	hemolysis at 30 min, 300 µg/mL (Hemolysis assay; 300 µg/mL)	IC50 ([1]; SRB, 72 h treatment, mean ± SD)	IC50 [6]	IC50 ([2]; SRB, 72 h treatment, mean ± SD)	IC50 ([3]; SRB, 72 h treatment, mean ± SD)	Hemolysis (%) (human erythrocytes; 200 µg/mL)	Hemolysis (%) (human erythrocytes; 300 µg/mL)	Hemolysis, result in words (human erythrocytes; 10–300 µg/mL)
CC12CCC(CC1=O)C2(C)C (centres unmarked) [Compound 1, camphor, reference compound]	> 100 µM	> 100 µM	> 100 µM	inactive	inactive	> 2630 µM	0%	0.06%	3.11%	4.80%	9.67%	10.1%	–	–	–	–	–	–	–
CC12CCC(CC1=O)C2(C)C (centres unmarked) [Compound 2, camphor, reference compound]	–	–	–	inactive	inactive	> 2630 µM	5.25%	6.55%	9.61%	11.29%	–	–	> 100 µM	322.7 ± 1.7 µM	> 100 µM	> 100 µM	16.16%	16.62%	concentration dependent increase in hemolysis

Reference: PMC12705676 (Scientific Reports, 2025)
